# Measured values published in ChEMBL document CHEMBL1145627, “E-ring-modified 7-oxyiminomethyl camptothecins: Synthesis and preliminary in vitro and in vivo biological evaluation” (Bioorg Med Chem Lett, 2008).
# Columns and labels:
# PANC-1 [1] = test: Antitumor activity against human Panc1 cells xenografted athymic mouse assessed as inhibition of tumor volume at 15 mg/kg, po administered in q4dx4 schedule; assay type: functional
# In short: (§1)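 Human tumor xenografts (CoBa colon, MKN-28 gastric, Panc-1 pancreatic) grown subcutaneously in mice. Drug given orally on an intermittent q4dx4 schedule. Read-out is % tumor volume inhibition in treated versus control mice. Complete responses were scored as tumor disappearance lasting at least ten days.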
# MKN-28 [2] = test: Antitumor activity against human MKN28 cells xenografted athymic mouse assessed as inhibition of tumor volume at 12 mg/kg, po administered in q4dx4 schedule; assay type: functional
# In short: (§2)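 Oral dosing on an intermittent q4dx4 schedule in mice bearing MKN-28 gastric carcinoma xenografts. Tumor volume inhibition % is relative to controls. Body weight loss % is the loss induced by drug treatment.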
# HT-29 [3] = test: Antiproliferative activity against BCRP overexpressing mitoxantrone-resistant human HT29 cells after 1 hr of drug exposure measured after 72 hrs; assay type: functional, cell-based
# In short: (§3)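 Growth inhibition after 1-h drug exposure; IC50 is the concentration giving 50% reduction of cell growth versus untreated controls. Values are means ± SD from at least three experiments.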
# Mus musculus [4] = test: Toxicity in human CoBa cells xenografted athymic mouse assessed as survival at 15 mg/kg, po administered in q4dx4 schedule; assay type: organism-based; design: dose 15 mg/kg, route oral; conditions: in vivo
# In short: (§4)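 Mice carried subcutaneous human tumor xenografts (CoBa, MKN-28 or Panc-1). They were dosed orally on an intermittent q4dx4 schedule, which was also used to set the maximum tolerated dose. Toxicity was scored as lethal toxicity, given as dead/treated mice. Drug-induced % body weight loss was also recorded.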
# Mus musculus [5] = test: Toxicity in human MKN28 cells xenografted athymic mouse assessed as loss of body weight at 12 mg/kg, po administered in q4dx4 schedule; assay type: organism-based, MKN-28; design: dose 12 mg/kg, route oral; conditions: in vivo; in short: as §2
# Mus musculus [6] = test: Toxicity in human MKN28 cells xenografted athymic mouse assessed as survival at 3 mg/kg, po administered in q4dx4 schedule; assay type: organism-based, MKN-28; design: dose 3 mg/kg, route oral; conditions: in vivo; in short: as §4
# Mus musculus [7] = test: Toxicity in human MKN28 cells xenografted athymic mouse assessed as loss of body weight at 3 mg/kg, po administered in q4dx4 schedule; assay type: organism-based, MKN-28; design: dose 3 mg/kg, route oral; conditions: in vivo; in short: as §2
# Mus musculus [8] = test: Toxicity in human CoBa cells xenografted athymic mouse assessed as loss of body weight at 20 mg/kg, po administered in q4dx4 schedule; assay type: organism-based; design: dose 20 mg/kg, route oral; conditions: in vivo
# In short: (§5)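 Mice bearing subcutaneous CoBa colon carcinoma were treated on a q4dx4 schedule, orally or, for CPT11, at 50 mg/kg. Body weight loss % is the loss induced by drug treatment.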
# Mus musculus [9] = test: Toxicity in human Panc1 cells xenografted athymic mouse assessed as loss of body weight at 15 mg/kg, po administered in q4dx4 schedule; assay type: organism-based, PANC-1; design: dose 15 mg/kg, route oral; conditions: in vivo
# Mus musculus [10] = test: Toxicity in human MKN28 cells xenografted athymic mouse assessed as loss of body weight at 6 mg/kg, po administered in q4dx4 schedule; assay type: organism-based, MKN-28; design: dose 6 mg/kg, route oral; conditions: in vivo; in short: as §2
# [11] = Toxicity in po dosed human MKN28 cells xenografted athymic mouse administered in q4dx4 schedule; assay type: organism-based, MKN-28; conditions: in vivo
# [12] = Antitumor activity against human CoBa cells xenografted athymic mouse assessed as inhibition of tumor volume at 15 mg/kg, po administered in q4dx4 schedule; assay type: functional; in short: as §1
# MKN-28 [13] = test: Antitumor activity against human MKN28 cells xenografted athymic mouse assessed as inhibition of tumor volume at 6 mg/kg, po administered in q4dx4 schedule; assay type: functional; in short: as §2
# Mus musculus [14] = test: Toxicity in human Panc1 cells xenografted athymic mouse assessed as survival at 14 mg/kg, po administered in q4dx4 schedule; assay type: organism-based, PANC-1; design: dose 14 mg/kg, route oral; conditions: in vivo; in short: as §4
# Mus musculus [15] = test: Toxicity in human CoBa cells xenografted athymic mouse assessed as loss of body weight at 15 mg/kg, po administered in q4dx4 schedule; assay type: organism-based; design: dose 15 mg/kg, route oral; conditions: in vivo; in short: as §5
# HT-29 [16] = test: Resistant index, ratio of IC50 for BCRP overexpressing mitoxantrone-resistant human HT29 cells to IC50 for human HT29 cells; assay type: functional
# In short: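 Resistance index in HT29/mit, the BCRP-overexpressing subline. IC50 values come from the 1-h exposure growth inhibition assay, as 50% growth reduction versus untreated controls.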
# NCI-H460 [17] = test: Antiproliferative activity against human H460 cells after 1 hr of drug exposure measured after 72 hrs; assay type: functional, cell-based; in short: as §3
# HT-29 [18] = test: Antiproliferative activity against human HT29 cells after 1 hr of drug exposure measured after 72 hrs; assay type: functional, cell-based; in short: as §3
# MKN-28 [19] = test: Antitumor activity against human MKN28 cells xenografted athymic mouse assessed as inhibition of tumor volume at 3 mg/kg, po administered in q4dx4 schedule; assay type: functional; in short: as §2
# Mus musculus [20] = test: Toxicity in human MKN28 cells xenografted athymic mouse assessed as survival at 6 mg/kg, po administered in q4dx4 schedule; assay type: organism-based, MKN-28; design: dose 6 mg/kg, route oral; conditions: in vivo; in short: as §4
# Mus musculus [21] = test: Toxicity in human MKN28 cells xenografted athymic mouse assessed as survival at 12 mg/kg, po administered in q4dx4 schedule; assay type: organism-based, MKN-28; design: dose 12 mg/kg, route oral; conditions: in vivo; in short: as §4
# Mus musculus [22] = test: Toxicity in human Panc1 cells xenografted athymic mouse assessed as loss of body weight at 14 mg/kg, po administered in q4dx4 schedule; assay type: organism-based, PANC-1; design: dose 14 mg/kg, route oral; conditions: in vivo
# PANC-1 [23] = test: Antitumor activity against human Panc1 cells xenografted athymic mouse assessed as inhibition of tumor volume at 14 mg/kg, po administered in q4dx4 schedule; assay type: functional; in short: as §1
# NCI-H460 [24] = test: Antiproliferative activity against human H460 cells after 2 hrs of drug exposure measured after 72 hrs; assay type: functional, cell-based
# In short: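 Growth inhibition with IC50 taken after 2-h drug exposure, as the concentration giving 50% reduction of cell growth versus untreated controls.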
# Mus musculus [25] = test: Toxicity in human MKN28 cells xenografted athymic mouse assessed as loss of body weight at 8 mg/kg, po administered in q4dx4 schedule; assay type: organism-based, MKN-28; design: dose 8 mg/kg, route oral; conditions: in vivo; in short: as §2
# MKN-28 [26] = test: Antitumor activity against human MKN28 cells xenografted athymic mouse assessed as inhibition of tumor volume at 8 mg/kg, po administered in q4dx4 schedule; assay type: functional; in short: as §1
# Mus musculus [27] = test: Toxicity in human MKN28 cells xenografted athymic mouse assessed as survival at 16 mg/kg, po administered in q4dx4 schedule; assay type: organism-based, MKN-28; design: dose 16 mg/kg, route oral; conditions: in vivo; in short: as §4
# Mus musculus [28] = test: Toxicity in human MKN28 cells xenografted athymic mouse assessed as survival at 4 mg/kg, po administered in q4dx4 schedule; assay type: organism-based, MKN-28; design: dose 4 mg/kg, route oral; conditions: in vivo; in short: as §4
# Mus musculus [29] = test: Toxicity in human MKN28 cells xenografted athymic mouse assessed as loss of body weight at 16 mg/kg, po administered in q4dx4 schedule; assay type: organism-based, MKN-28; design: dose 16 mg/kg, route oral; conditions: in vivo; in short: as §2
# Mus musculus [30] = test: Toxicity in human MKN28 cells xenografted athymic mouse assessed as loss of body weight at 4 mg/kg, po administered in q4dx4 schedule; assay type: organism-based, MKN-28; design: dose 4 mg/kg, route oral; conditions: in vivo; in short: as §2
# MKN-28 [31] = test: Antitumor activity against human MKN28 cells xenografted athymic mouse assessed as inhibition of tumor volume at 16 mg/kg, po administered in q4dx4 schedule; assay type: functional; in short: as §1
# MKN-28 [32] = test: Antitumor activity against human MKN28 cells xenografted athymic mouse assessed as inhibition of tumor volume at 4 mg/kg, po administered in q4dx4 schedule; assay type: functional; in short: as §1
# Mus musculus [33] = test: Toxicity in human MKN28 cells xenografted athymic mouse assessed as survival at 8 mg/kg, po administered in q4dx4 schedule; assay type: organism-based, MKN-28; design: dose 8 mg/kg, route oral; conditions: in vivo; in short: as §4
compound,measurement,setting,value
CCC1(O)CC(=O)OCc2c1cc1n(c2=O)Cc2c-1nc1ccccc1c2/C=N/OC(C)(C)C (racemic),LCK,PANC-1 [1],1.6
same,inhibition in vivo at 12 mg/kg,MKN-28 [2],81%
same,IC50,HT-29 [3],560 nM
same,Activity,Mus musculus [4],Non-toxic
same,Activity,Mus musculus [5],2%
same,Activity,Mus musculus [6],Non-toxic
same,Activity,Mus musculus [7],0%
same,Activity,Mus musculus [8],18%
same,Activity,Mus musculus [9],16%
same,Activity,Mus musculus [10],0%
same,MTD,[11],12 mg/kg
same,LCK,[12],1.3
same,inhibition in vivo at 15 mg/kg,"[12]; Homo sapiens, CoBa",95%
same,inhibition in vivo at 6 mg/kg,MKN-28 [13],47%
same,Activity,Mus musculus [14],Non-toxic
same,Activity,Mus musculus [15],21%
same,Ratio IC50,HT-29 [16],14
same,IC50,NCI-H460 [17],36.8 nM
same,IC50,HT-29 [18],41 nM
same,inhibition in vivo at 3 mg/kg,MKN-28 [19],71%
same,Activity,Mus musculus [20],Non-toxic
same,Activity,Mus musculus [21],Non-toxic
same,Activity,Mus musculus [22],5%
same,LCK,PANC-1 [23],1.4
same,inhibition in vivo at 14 mg/kg,"PANC-1 [23]; Mus musculus, PANC-1",99%
CC[C@@]1(O)CC(=O)OCc2c1cc1n(c2=O)Cc2cc3ccccc3nc2-1 [HOMOCAMPTOTHECIN],IC50,HT-29 [3],8550 nM
same,Ratio IC50,HT-29 [16],19
same,IC50,NCI-H460 [17],49.6 nM
same,IC50,HT-29 [18],440 nM
CC[C@]1(O)CC(=O)OCc2c1cc1n(c2=O)Cc2c-1nc1ccccc1c2/C=N/OC(C)(C)C,IC50,NCI-H460 [24],> 200 nM
CC[C@@]1(O)C(=O)OCc2c1cc1n(c2=O)Cc2cc3ccccc3nc2-1 [CAMPTOTHECIN],IC50,HT-29 [3],8810 nM
same,Ratio IC50,HT-29 [16],2.8
same,IC50,NCI-H460 [17],180 nM
same,IC50,HT-29 [18],3160 nM
CCc1c2c(nc3ccc(O)cc13)-c1cc3c(c(=O)n1C2)COC(=O)[C@]3(O)CC [7-ETHYL-10-HYDROXYCAMPTOTHECIN],IC50,HT-29 [3],11500 nM
same,Ratio IC50,HT-29 [16],17
same,IC50,NCI-H460 [17],220 nM
same,IC50,HT-29 [18],670 nM
CCC1(O)CC(=O)OCc2c1cc1n(c2=O)Cc2c-1nc1ccccc1c2/C=N/OCc1ccccc1 (centres undefined),Activity,Mus musculus [25],6%
same,LCK,MKN-28 [26],0.4
same,inhibition in vivo at 8 mg/kg,"MKN-28 [26]; Mus musculus, MKN-28",60%
same,IC50,HT-29 [3],350 nM
same,Activity,Mus musculus [27],Non-toxic
same,Activity,Mus musculus [28],Non-toxic
same,Activity,Mus musculus [29],0%
same,Activity,Mus musculus [30],0%
same,Ratio IC50,HT-29 [16],20
same,IC50,NCI-H460 [17],15 nM
same,LCK,MKN-28 [31],0.2
same,inhibition in vivo at 16 mg/kg,"MKN-28 [31]; Mus musculus, MKN-28",47%
same,IC50,HT-29 [18],17 nM
same,LCK,MKN-28 [32],0
same,inhibition in vivo at 4 mg/kg,"MKN-28 [32]; Mus musculus, MKN-28",17%
same,Activity,Mus musculus [33],Non-toxic
